Reference: ChEMBL document CHEMBL1123488, “Agents for the treatment of brain edema. 2. [(2,3,9,9a-Tetrahydro-3-oxo-9a-substituted-1H-fluoren-7-yl)oxy]+ ++alkanoi c acids and some of their analogues” (J Med Chem, 1986)
Values joined by “and” are separate entries in the source; they are usually repeats but may differ in a detail not shown here. Equal values may be shown once.

How the values were obtained:
Felis catus [1] = organism: Felis catus; test: Compound was tested for inhibition of HCO3- dependent swelling of cat cerebrocortical slices at concentration of (10e-10) M; type: functional
Outline: (§1)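 Cerebrocortical slices were weighed and incubated in Warburg flasks at 22 °C in medium of KCl 27, NaCl 100, glucose 10 and KH2PO4 1.2 mmol/L (27 mM K+ HEPES). HCO3- (5 mM) was added from the side arm for the final 40 min, and the compound was present throughout the 60 min. Swelling = (final − initial wet weight)/initial wet weight × 100. Two-tailed t-test versus 27 K + HCO3-.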

Felis catus [2] = organism: Felis catus; test: Compound was tested for inhibition of HCO3- dependent swelling of cat cerebrocortical slices at concentration of (10e-11) M; type: functional; outline: as §1
Felis catus [3] = organism: Felis catus; test: Compound was tested for inhibition of HCO3- dependent swelling of cat cerebrocortical slices at concentration of (10e-7) M; type: functional; outline: as §1
Felis catus [4] = organism: Felis catus; test: Compound was tested for inhibition of HCO3- dependent swelling of cat cerebrocortical slices at concentration of (10e-8) M; type: functional; outline: as §1
Felis catus [5] = organism: Felis catus; test: Compound was tested for inhibition of K+ ion uptake in cat cerebrocortical slices at concentration of (10e-8) M; type: functional
Outline: (§2)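 Slices were incubated 60 min at 22 °C in 27 mM K+ medium with 5 mM HCO3- added for the last 40 min, with the compound present throughout. Slices were then filtered off, reweighed and homogenized (10% w/v) in 1 N perchloric acid. The supernatant was assayed for electrolytes, expressed as µmol/g initial wet weight. Two-tailed t-test versus 27 K + HCO3-.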

Felis catus [6] = organism: Felis catus; test: Compound was tested for inhibition of K+ ion uptake in cat cerebrocortical slices at concentration of (10e-9) M; type: functional; outline: as §2
Felis catus [7] = organism: Felis catus; test: Compound was tested for inhibition of chloride ion uptake in cat cerebrocortical slices at concentration of (10e-11) M; type: functional; outline: as §2
Felis catus [8] = organism: Felis catus; test: Compound was tested for inhibition of chloride ion uptake in cat cerebrocortical slices at concentration of (10e-13) M; type: functional; outline: as §2
Felis catus [9] = organism: Felis catus; test: Compound was tested for inhibition of chloride ion uptake in cat cerebrocortical slices at concentration of (10e-8) M; type: functional; outline: as §2
Felis catus [10] = organism: Felis catus; test: Compound was tested for inhibition of chloride ion uptake in cat cerebrocortical slices at concentration of (10e-9) M; type: functional; outline: as §2
Felis catus [11] = organism: Felis catus; test: Compound was tested for inhibition of sodium ion uptake in cat cerebrocortical slices at concentration of (10e-10) M; type: functional
Felis catus [12] = organism: Felis catus; test: Compound was tested for inhibition of sodium ion uptake in cat cerebrocortical slices at concentration of (10e-9 )M; type: functional
Felis catus [13] = organism: Felis catus; test: Compound was tested for inhibition of sodium ion uptake in cat cerebrocortical slices at concentration of (10e-11) M; type: functional
Felis catus [14] = organism: Felis catus; test: Compound was tested for inhibition of K+ ion uptake in cat cerebrocortical slices at concentration of (10e-12) M; type: functional; outline: as §2
Felis catus [15] = organism: Felis catus; test: Compound was tested for inhibition of K+ ion uptake in cat cerebrocortical slices at concentration of (10e-13) M; type: functional; outline: as §2
Felis catus [16] = organism: Felis catus; test: Compound was tested for inhibition of K+ ion uptake in cat cerebrocortical slices at concentration of (10e-10) M; type: functional; outline: as §2
Cavia porcellus [17] = organism: Cavia porcellus; test: Compound was tested for inhibition of potassium ion uptake in guinea pig cerebrocortical slices at concentration of (10e-8) M; type: functional; outline: as §2
Cavia porcellus [18] = organism: Cavia porcellus; test: Compound was tested for inhibition of sodium ion uptake in guinea pig cerebrocortical slices at concentration of (10e-11) M; type: functional
Cavia porcellus [19] = organism: Cavia porcellus; test: Compound was tested for inhibition of sodium ion uptake in guinea pig cerebrocortical slices at concentration of (10e-12) M; type: functional
Cavia porcellus [20] = organism: Cavia porcellus; test: Compound was tested for inhibition of sodium ion uptake in guinea pig cerebrocortical slices at concentration of (10e-7) M; type: functional
Cavia porcellus [21] = organism: Cavia porcellus; test: Compound was tested for inhibition of sodium ion uptake in guinea pig cerebrocortical slices at concentration of (10e-8) M; type: functional
Cavia porcellus [22] = organism: Cavia porcellus; test: Compound was tested for inhibition of HCO3- dependent swelling of guinea pig cerebrocortical slices at concentration of (10e-10) M; type: functional; outline: as §1
Cavia porcellus [23] = organism: Cavia porcellus; test: Compound was tested for inhibition of chloride ion uptake in guinea pig cerebrocortical slices at concentration of (10e-9) M; type: functional; outline: as §2
Cavia porcellus [24] = organism: Cavia porcellus; test: Compound was tested for inhibition of potassium ion uptake in guinea pig cerebrocortical slices at concentration of (10e-10) M; type: functional; outline: as §2
Cavia porcellus [25] = organism: Cavia porcellus; test: Compound was tested for inhibition of potassium ion uptake in guinea pig cerebrocortical slices at concentration of (10e-12) M; type: functional; outline: as §2
Cavia porcellus [26] = organism: Cavia porcellus; test: Compound was tested for inhibition of chloride ion uptake in guinea pig cerebrocortical slices at concentration of (10e-12) M; type: functional; outline: as §2
Cavia porcellus [27] = organism: Cavia porcellus; test: Compound was tested for inhibition of chloride ion uptake in guinea pig cerebrocortical slices at concentration of (10e-6) M; type: functional; outline: as §2
Cavia porcellus [28] = organism: Cavia porcellus; test: Compound was tested for inhibition of chloride ion uptake in guinea pig cerebrocortical slices at concentration of (10e-7) M; type: functional; outline: as §2
Cavia porcellus [29] = organism: Cavia porcellus; test: Compound was tested for inhibition of chloride ion uptake in guinea pig cerebrocortical slices at concentration of (10e-8) M; type: functional; outline: as §2
Rattus norvegicus [30] = organism: Rattus norvegicus; test: Compound was tested for inhibition of chloride ion uptake in rat cerebrocortical slices at concentration of (10e-4) M; type: functional; outline: as §2
Rattus norvegicus [31] = organism: Rattus norvegicus; test: Compound was tested for inhibition of chloride ion uptake in rat cerebrocortical slices at concentration of (10e-8) M; type: functional; outline: as §2
Rattus norvegicus [32] = organism: Rattus norvegicus; test: Compound was tested for inhibition of potassium ion uptake in rat cerebrocortical slices at concentration of (10e-6) M; type: functional
Rattus norvegicus [33] = organism: Rattus norvegicus; test: Compound was tested for inhibition of sodium ion uptake in rat cerebrocortical slices at concentration of (10e-4) M; type: functional
Rattus norvegicus [34] = organism: Rattus norvegicus; test: Compound was tested for inhibition of sodium ion uptake in rat cerebrocortical slices at concentration of (10e-6) M; type: functional
Rattus norvegicus [35] = organism: Rattus norvegicus; test: Compound was tested for inhibition of sodium ion uptake in rat cerebrocortical slices at concentration of (10e-8) M; type: functional
Rattus norvegicus [36] = test: In vivo activity in the acceleration-deceleration head injury assay at dose of 10 mg/kg; type: functional
Outline: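 Cat acceleration-deceleration head injury model. Drug given intravenously 20 min after the acceleration-deceleration event, before the hypoxemia period. Animals were matched in pairs by sex and run together; one was randomly assigned to drug, the other served as control. Deaths were counted over 24 h after trauma, excluding animals dying during the procedure or hypoxemia. Mortality was compared by χ² analysis.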

Rattus norvegicus [37] = organism: Rattus norvegicus; test: Compound was tested for inhibition of HCO3- dependent swelling of rat cerebrocortical slices at concentration of (10e-8) M; type: functional; outline: as §1
Felis catus [38] = test: In vivo activity in the acceleration-deceleration head injury assay at dose of 5 mg/kg; 1/19
Felis catus [39] = test: In vivo activity in the acceleration-deceleration head injury assay at dose of 10 mg/kg; 6/16
Felis catus [40] = test: In vivo activity in the acceleration-deceleration head injury assay at dose of 1 mg/kg; 12/25
Felis catus [41] = test: In vivo activity in the acceleration-deceleration head injury assay at dose of 1 mg/kg; 14/25
Felis catus [42] = test: In vivo activity in the acceleration-deceleration head injury assay at dose of 10 mg/kg; 15/19
Felis catus [43] = test: In vivo activity in the acceleration-deceleration head injury assay at dose of 2.5 mg/kg; 5/21

For CCCC12CCC(=O)C=C1c1c(cc(OCC(=O)O)c(Cl)c1Cl)C2 (single isomer, unassigned; (+)), the Swelling (Felis catus [1]) was 19.5%, the Swelling (Felis catus [2]) was 19.1% and the Swelling (Felis catus [3]) was 20%. The Swelling (Felis catus [4]) was 18.6%, the Activity (Felis catus [5]) was 83.8 and the Activity (Felis catus [6]) was 86. For the same compound, the Activity (Felis catus [7]) was 87.9, the Activity (Felis catus [8]) was 98.5 and the Activity (Felis catus [9]) was 89.1. It also gave an Activity (Felis catus [10]) of 89.3, an Activity (Felis catus [11]) of 86.9 and an Activity (Felis catus [12]) of 85.6. It also gave an Activity (Felis catus [13]) of 86.4, an Activity (Felis catus [14]) of 90.9 and an Activity (Felis catus [15]) of 87.6. For the same compound, the Activity (Felis catus [16]) was 86.9, the Activity (Cavia porcellus [17]) was 90.8 and the Activity (Cavia porcellus [18]) was 103.4. It also gave an Activity (Cavia porcellus [19]) of 104.7, an Activity (Cavia porcellus [20]) of 125.4 and an Activity (Cavia porcellus [21]) of 108.6. For the same compound, the Swelling (Cavia porcellus [22]) was 26.8%, the Activity (Cavia porcellus [23]) was 105.2 and the Activity (Cavia porcellus [24]) was 101.3. It also gave an Activity (Cavia porcellus [25]) of 87.7, an Activity (Cavia porcellus [26]) of 100.5 and an Activity (Cavia porcellus [27]) of 103.8. It also gave an Activity (Cavia porcellus [28]) of 115.4, an Activity (Cavia porcellus [29]) of 103.8 and an Activity (Rattus norvegicus [30]) of 92.3. For the same compound, the Activity (Rattus norvegicus [31]) was 101.4, the Activity (Rattus norvegicus [32]) was 71.9 and the Activity (Rattus norvegicus [33]) was 112.1. The Activity (Rattus norvegicus [34]) was 127, the Activity (Rattus norvegicus [35]) was 118.9 and the Mortality (Rattus norvegicus [36]) was 37.5% and 79%. For the same compound, the Swelling (Rattus norvegicus [37]) was 20.9%, the Deaths (Felis catus [38]) was 1 and the Deaths (Felis catus [39]) was 6. The Deaths (Felis catus [40]) was 12, the Deaths (Felis catus [41]) was 14 and the Deaths (Felis catus [42]) was 15. It also gave a Deaths (Felis catus [43]) of 5.
